Experiments:
[1] = molecular target: Insulin receptor-related protein (Homo sapiens) (UniProt P14616); assay: Inhibition of IRR assessed as residual activity at 10 uM
Outline: (§1)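 Kinase panel screen run as a radioactive activity assay at single compound concentration. Score reported as percent activity remaining relative to DMSO controls (100%).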

[2] = molecular target: T1, Inhibitor of nuclear factor kappa-B kinase subunit epsilon (Homo sapiens) (UniProt Q14164); assay: Inhibition of IKKepsilon assessed as residual activity at 10 uM; outline: as §1
T1 sequence (whole entry): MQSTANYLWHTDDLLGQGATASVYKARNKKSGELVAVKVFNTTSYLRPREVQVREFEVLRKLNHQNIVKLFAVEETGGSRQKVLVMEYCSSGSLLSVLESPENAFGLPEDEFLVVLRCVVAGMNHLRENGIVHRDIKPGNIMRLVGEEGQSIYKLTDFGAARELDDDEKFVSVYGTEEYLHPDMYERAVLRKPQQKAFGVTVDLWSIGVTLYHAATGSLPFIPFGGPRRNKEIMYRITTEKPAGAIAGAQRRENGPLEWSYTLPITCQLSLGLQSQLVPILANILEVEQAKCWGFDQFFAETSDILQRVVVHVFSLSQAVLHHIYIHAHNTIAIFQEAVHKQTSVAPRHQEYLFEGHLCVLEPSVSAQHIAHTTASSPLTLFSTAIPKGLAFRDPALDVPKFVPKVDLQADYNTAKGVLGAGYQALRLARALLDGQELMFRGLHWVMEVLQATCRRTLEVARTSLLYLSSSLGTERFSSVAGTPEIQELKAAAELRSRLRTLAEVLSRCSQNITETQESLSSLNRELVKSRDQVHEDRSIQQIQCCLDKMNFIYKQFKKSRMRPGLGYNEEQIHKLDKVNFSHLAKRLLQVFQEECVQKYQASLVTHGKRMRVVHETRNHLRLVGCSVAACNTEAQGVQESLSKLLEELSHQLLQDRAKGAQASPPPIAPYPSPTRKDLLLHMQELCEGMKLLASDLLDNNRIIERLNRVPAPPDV

[3] = molecular target: Casein kinase I isoform alpha (Homo sapiens) (UniProt P48729); assay: Inhibition of CK1 assessed as residual activity at 10 uM; outline: as §1
Casein kinase I isoform alpha (Homo sapiens), sequence (P48729 2-337 limits assumed): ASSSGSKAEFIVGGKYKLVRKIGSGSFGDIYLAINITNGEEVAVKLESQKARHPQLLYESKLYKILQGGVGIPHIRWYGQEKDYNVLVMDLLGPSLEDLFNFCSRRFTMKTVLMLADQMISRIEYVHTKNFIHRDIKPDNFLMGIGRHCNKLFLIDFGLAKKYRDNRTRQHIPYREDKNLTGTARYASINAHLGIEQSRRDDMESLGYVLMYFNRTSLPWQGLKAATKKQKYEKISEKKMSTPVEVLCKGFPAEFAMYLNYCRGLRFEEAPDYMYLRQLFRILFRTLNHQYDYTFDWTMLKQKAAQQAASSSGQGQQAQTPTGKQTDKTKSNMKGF

[4] = molecular target: T2, Serine/threonine-protein kinase BRSK2 (Homo sapiens) (UniProt Q8IWQ3); assay: Inhibition of BRSK2 assessed as residual activity at 10 uM; outline: as §1
T2 sequence (whole entry): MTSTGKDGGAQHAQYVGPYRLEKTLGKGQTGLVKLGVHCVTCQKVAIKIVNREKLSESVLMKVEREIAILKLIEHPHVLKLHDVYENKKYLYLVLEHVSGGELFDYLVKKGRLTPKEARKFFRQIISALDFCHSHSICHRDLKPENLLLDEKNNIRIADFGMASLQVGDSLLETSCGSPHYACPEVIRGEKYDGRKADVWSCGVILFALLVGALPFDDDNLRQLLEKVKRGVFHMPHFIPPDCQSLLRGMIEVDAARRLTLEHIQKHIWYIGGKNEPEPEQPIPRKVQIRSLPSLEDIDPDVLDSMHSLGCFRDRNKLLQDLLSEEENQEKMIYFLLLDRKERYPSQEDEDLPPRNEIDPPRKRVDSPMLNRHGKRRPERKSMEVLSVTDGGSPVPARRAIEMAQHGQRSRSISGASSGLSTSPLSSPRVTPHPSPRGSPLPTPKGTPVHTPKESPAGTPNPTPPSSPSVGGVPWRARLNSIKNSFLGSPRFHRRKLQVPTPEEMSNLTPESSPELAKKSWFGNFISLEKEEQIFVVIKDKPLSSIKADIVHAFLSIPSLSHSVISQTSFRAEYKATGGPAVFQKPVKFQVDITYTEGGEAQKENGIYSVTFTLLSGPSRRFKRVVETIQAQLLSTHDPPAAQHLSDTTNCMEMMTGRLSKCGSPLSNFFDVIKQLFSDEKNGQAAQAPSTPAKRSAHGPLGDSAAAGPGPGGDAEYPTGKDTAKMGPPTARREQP

[5] = molecular target: Myosin light chain kinase, smooth muscle (Homo sapiens, UniProt Q15746); assay: Inhibition of smMLCK assessed as residual activity at 10 uM
Myosin light chain kinase, smooth muscle, sequence (Q15746 whole entry): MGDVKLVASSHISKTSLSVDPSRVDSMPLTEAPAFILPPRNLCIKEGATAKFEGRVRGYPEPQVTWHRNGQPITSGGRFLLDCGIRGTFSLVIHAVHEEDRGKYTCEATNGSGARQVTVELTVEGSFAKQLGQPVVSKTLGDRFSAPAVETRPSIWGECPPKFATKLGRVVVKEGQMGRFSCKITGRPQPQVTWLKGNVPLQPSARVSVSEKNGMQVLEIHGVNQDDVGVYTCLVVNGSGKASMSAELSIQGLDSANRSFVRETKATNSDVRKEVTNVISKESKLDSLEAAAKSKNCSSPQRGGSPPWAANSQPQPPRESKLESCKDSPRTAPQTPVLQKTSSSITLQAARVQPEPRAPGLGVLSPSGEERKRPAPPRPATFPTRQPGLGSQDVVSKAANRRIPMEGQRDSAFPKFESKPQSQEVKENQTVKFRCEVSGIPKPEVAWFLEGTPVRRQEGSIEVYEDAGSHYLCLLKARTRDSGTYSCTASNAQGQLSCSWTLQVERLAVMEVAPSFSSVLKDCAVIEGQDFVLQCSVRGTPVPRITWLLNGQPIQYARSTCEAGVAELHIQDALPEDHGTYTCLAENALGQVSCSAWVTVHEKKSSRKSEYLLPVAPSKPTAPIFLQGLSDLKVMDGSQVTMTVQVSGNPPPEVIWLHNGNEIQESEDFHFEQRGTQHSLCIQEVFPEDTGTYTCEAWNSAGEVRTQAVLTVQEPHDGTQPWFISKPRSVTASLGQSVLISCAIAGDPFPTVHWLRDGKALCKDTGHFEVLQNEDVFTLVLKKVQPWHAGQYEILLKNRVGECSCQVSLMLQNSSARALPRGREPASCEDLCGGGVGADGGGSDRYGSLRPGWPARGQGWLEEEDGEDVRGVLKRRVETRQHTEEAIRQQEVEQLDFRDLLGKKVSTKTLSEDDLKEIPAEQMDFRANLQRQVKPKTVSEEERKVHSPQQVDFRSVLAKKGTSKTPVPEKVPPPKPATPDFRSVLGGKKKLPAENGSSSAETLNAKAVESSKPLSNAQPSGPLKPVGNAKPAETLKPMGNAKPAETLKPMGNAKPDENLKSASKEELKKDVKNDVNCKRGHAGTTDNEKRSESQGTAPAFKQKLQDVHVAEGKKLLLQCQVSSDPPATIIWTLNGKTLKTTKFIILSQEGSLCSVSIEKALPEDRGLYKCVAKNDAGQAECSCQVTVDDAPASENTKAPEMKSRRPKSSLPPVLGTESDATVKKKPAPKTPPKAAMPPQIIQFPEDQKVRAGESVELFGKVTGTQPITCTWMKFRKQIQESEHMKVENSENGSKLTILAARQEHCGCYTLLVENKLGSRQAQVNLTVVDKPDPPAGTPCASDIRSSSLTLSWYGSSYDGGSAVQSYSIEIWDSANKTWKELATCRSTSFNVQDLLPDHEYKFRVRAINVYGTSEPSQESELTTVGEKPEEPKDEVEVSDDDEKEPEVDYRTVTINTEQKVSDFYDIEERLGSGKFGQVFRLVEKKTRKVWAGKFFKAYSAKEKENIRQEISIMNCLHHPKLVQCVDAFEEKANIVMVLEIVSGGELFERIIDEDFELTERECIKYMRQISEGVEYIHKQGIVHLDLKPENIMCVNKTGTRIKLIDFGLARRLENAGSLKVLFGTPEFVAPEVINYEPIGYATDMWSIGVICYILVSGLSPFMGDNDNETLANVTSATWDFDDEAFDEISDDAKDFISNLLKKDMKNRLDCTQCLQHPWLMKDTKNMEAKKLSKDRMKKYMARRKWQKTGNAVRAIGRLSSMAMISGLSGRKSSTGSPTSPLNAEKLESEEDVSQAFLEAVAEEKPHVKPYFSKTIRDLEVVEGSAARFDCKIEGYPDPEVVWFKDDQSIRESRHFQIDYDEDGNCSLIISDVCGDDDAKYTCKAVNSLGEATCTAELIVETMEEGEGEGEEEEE
Outline: (§2)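 Panel screen by radioactive kinase assay at a single inhibitor concentration. Score is the percent activity remaining relative to DMSO controls (100%).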

[6] = molecular target: T3, NUAK family SNF1-like kinase 1 (Homo sapiens) (UniProt O60285); assay: Inhibition of NUAK1 assessed as residual activity at 10 uM; outline: as §2
T3 sequence (whole entry): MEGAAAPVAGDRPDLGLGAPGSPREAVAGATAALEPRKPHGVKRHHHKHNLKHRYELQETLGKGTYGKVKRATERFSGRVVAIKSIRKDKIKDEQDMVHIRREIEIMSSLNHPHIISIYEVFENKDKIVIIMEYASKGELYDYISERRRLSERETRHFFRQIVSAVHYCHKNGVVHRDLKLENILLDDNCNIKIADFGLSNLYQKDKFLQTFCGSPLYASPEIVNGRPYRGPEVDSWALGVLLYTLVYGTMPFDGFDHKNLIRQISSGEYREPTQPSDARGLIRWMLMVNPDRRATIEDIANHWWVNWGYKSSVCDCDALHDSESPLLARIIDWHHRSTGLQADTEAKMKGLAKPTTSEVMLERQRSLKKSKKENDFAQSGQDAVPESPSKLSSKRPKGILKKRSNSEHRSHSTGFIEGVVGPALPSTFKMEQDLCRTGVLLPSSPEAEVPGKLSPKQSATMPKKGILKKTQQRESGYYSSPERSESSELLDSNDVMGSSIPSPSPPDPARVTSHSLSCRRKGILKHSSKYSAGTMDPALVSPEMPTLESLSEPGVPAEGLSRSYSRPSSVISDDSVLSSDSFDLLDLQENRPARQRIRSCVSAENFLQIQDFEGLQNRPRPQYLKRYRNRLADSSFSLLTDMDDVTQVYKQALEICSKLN

[7] = Inhibition of AMPK assessed as residual activity at 10 uM; outline: as §1

Insulin receptor-related protein (Homo sapiens), sequence (P14616 whole entry): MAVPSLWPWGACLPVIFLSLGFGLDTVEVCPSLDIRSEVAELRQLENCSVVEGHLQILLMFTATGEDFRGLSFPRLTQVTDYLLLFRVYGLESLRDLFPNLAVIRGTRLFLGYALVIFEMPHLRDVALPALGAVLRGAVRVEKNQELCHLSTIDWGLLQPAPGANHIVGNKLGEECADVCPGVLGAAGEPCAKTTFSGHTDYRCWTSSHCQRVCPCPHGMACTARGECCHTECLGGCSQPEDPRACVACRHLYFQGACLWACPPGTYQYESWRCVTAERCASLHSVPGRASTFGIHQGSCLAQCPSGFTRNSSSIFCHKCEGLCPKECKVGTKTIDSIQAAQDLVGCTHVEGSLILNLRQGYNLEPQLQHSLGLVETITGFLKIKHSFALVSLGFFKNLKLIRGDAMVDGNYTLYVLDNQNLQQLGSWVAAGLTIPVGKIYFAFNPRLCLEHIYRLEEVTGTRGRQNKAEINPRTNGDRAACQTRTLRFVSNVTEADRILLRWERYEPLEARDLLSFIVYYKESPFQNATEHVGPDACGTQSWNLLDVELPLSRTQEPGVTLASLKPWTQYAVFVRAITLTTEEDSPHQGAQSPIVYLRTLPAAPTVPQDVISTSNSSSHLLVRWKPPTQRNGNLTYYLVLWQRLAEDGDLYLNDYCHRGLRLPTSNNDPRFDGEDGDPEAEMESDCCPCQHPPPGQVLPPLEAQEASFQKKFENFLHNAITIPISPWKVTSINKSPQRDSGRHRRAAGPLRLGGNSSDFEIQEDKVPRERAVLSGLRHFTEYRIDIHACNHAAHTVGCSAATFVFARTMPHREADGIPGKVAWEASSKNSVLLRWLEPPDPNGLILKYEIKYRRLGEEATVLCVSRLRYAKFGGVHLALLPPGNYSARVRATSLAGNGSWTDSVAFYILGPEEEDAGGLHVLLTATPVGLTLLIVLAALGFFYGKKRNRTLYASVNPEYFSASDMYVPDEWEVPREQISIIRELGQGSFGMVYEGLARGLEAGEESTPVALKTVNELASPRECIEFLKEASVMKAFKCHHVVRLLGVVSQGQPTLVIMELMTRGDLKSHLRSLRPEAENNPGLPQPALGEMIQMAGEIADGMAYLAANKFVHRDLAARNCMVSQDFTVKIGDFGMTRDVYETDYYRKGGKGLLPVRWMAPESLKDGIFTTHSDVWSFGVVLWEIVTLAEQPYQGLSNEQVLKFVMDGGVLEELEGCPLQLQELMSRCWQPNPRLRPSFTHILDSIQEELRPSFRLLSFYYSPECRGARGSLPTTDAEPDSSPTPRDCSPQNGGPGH

Row | Activity [1] [%] | Activity [2] [%] | Activity [3] [%] | Activity [4] [%] | Activity [5] [%] | Activity [6] [%] | Activity [7] [%] | SMILES
1 | 98 | 100 | 100 | 75 | 11 | 86 | 79 | CN(C)CCCC(=O)Nc1ccc2c(C#N)cnc(Nc3cccc(Br)c3)c2c1
2 | 73 | 80 | 88 | 75 | 33 | 100 | 86 | CN(C)C/C=C/C(=O)Nc1ccc2c(C#N)cnc(Nc3cccc(Br)c3)c2c1
3 | 86 | 91 | 100 | 100 | 9 | 94 | 77 | CN1CCN(CCC(=O)Nc2ccc3c(C#N)cnc(Nc4cccc(Br)c4)c3c2)CC1

From ChEMBL document CHEMBL1641579, “Synthesis and biological evaluation of 7-substituted-1-(3-bromophenylamino)isoquinoline-4-carbonitriles as inhibitors of myosin light chain kinase and epidermal growth factor receptor” (Bioorg Med Chem, 2011)
